A selection: hits, their analogues and other compounds. The true share with any hit is near 1.6%.
PKA-R1A act = activates the PKA-R1A holoenzyme complex; PKA-R1A dissociation, Cy5-IP20 fluorescence polarization; scaled: DMSO 0%, 113 µM cGMP 100%; P00514+P68181; activation, % at 11.4 µM; hit rate 0.083% among 340,000; AID 504707;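 active = percent activation above the mean of all tested compounds plus 3 SD, cut at about 19% in these data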;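 also: higher means more PKAc released from R1A so a rise in polarization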
Rev-erbA mod = modulates human Rev-erb alpha binding to DNA. activity, % at 10 µM. Rev-erbα–FITC-DNA binding, fluorescence polarization, 90 min. P20393. hit rate 0.79% among 370,000;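 active = activity above about 14%, limit read from the data; passing the limit was not always enough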;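 also: 0% = DMSO wells with 35 nM protein and 100% = DMSO wells with 750 nM protein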
PG9 binder = PG9 antibody binding by small molecule; TR-FRET gp120-PG9 antibody binding; inhibition, % at 6.7 µM; hit rate 0.43% among 360,000; AID 624416; in the data active = inhibition above about 8.5%
PKA-R2B act = PKA-R2B complex activation | PKA-R2B holoenzyme dissociation, Cy5-IP20 fluorescence polarization; R2B truncated from residue 108, S112A mutant; 0% DMSO only, 100% 113 µM cGMP | activation, % at 11.4 µM | hit rate 0.079% among 340,000 | AID 504700;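 active = activation above a cutoff set at the mean over all compounds plus 3 SD, cut at about 18% in these data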;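 also: higher means more holoenzyme dissociation and a rise in polarization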
NR2E3 ag-1 = agonists of human NR2E3 nuclear receptor. Q9Y5X4. CHO-S Gal4-NCOR/VP16-NR2E3 two-hybrid, luciferase. inhibition of corepressor binding, % at 3.98 µM. hit rate 0.35% among 360,000;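 active = inhibition above the mean of all tested compounds plus 3 SD, cut at about 70% in these data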;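 also: 0% = DMSO with NR2E3 transfected cells and 100% = cells lacking NR2E3 construct; higher means lower luciferase signal from less NR2E3 corepressor binding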
Target sequence (Q9Y5X4 whole entry, looked up, the tested form may be a part): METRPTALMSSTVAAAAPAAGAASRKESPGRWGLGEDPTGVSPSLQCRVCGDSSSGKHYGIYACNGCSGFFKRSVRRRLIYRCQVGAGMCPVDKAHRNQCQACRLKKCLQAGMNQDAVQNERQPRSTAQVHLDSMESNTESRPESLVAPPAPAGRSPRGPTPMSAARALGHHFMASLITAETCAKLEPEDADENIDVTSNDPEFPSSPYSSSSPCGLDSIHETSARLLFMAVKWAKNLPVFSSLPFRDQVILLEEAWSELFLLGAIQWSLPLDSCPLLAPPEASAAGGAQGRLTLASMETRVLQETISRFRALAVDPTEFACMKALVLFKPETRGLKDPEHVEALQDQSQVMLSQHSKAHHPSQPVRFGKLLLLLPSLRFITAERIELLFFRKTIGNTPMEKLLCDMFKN
NR2E3 ag-2 = NR2E3 (human) agonism; GST-NR2E3/biotin-RetCOR TR-FRET, 1536-well; AID 2300; inhibition of corepressor binding, % at 4.78 µM; Q9Y5X4; hit rate 0.12% among 320,000;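 active = percent inhibition above the cutoff of mean plus 3 SD of all tested compounds, set per screening campaign, cut at about 20% in these data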;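 also: 0% = DMSO wells and 100% = biotin wells as full block of FRET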
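System: GST-tagged NR2E3 plus biotinylated RetCOR corepressor; Amount: 1.35 nM GST-tagged NR2E3 final; Dosing: single nominal compound dose of 4.8 µM; Schedule: 5 h incubation at 4 °C; Technique: TR-FRET with europium anti-GST and streptavidin-D2, 340 nm excitation; Controls: biotin wells as high control, 0.6% DMSO wells as low control.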
Rev-erbA confirm = confirmation of modulators of human Rev-erb alpha DNA binding; shares compounds with Rev-erbA mod; Rev-erb alpha FITC-DNA binding, fluorescence polarization, 90 min; activation, % at 25 µM; hit rate 61% among 3,000;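 active = activation at or above a set limit, or at least 3 SD above the negative control mean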;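 also: 0% = 35 nM protein with DMSO and 100% = 750 nM protein high control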
RORg DNA counter = RORgamma DNA-binding activity, dose-response counter-screen. shares compounds with Rev-erbA mod. purified RORgamma protein-FITC-DNA binding, fluorescence polarization. IC50, µM. hit rate 8% among 910;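 active = Compounds whose fitted half-maximal concentration for disrupting protein-DNA binding is below 10 micromolar; the record names Rev-erb in its text, so the target is in doubt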
Active calls of the source: *; · = no result shown.

SMILES	PKA-R1A act	Rev-erbA mod	PG9 binder	PKA-R2B act	NR2E3 ag-1	NR2E3 ag-2	Rev-erbA confirm	others
O=C1C(NC(=O)N2c3ccccc3C=Cc3ccccc32)CCCCN1Cc1cccc(C(F)(F)F)c1 (configuration not stated)	·	-1	·	·	·	·	·
Cc1cc(CN2CCOCC2)c(O)c(C2(C)CCCCC2)c1	-6	18*	-3	-2	-13	-1	24*
COc1cc2c(c(OC)c1)C(=O)O[C@H](C)C[C@@H]1O[C@H]1CCCCC(=O)C2	·	9	·	·	·	·	·
O=C(Nc1cc(-c2nc3ccccc3s2)ccc1Cl)c1ccc2c(c1)OCO2	10	28*	1	0	-36	-2	1
C=CCOC(=O)N[C@H](c1ccc(-c2ccccc2)cc1)[C@H](C)/C=C/CC(=O)OC	·	-2	·	·	·	·	·
CCN(C)C(=O)CN1C(=O)C2CCCCN2C(=O)c2ccccc21 (configuration not stated)	·	4	·	·	·	·	·
CCOc1nc(-c2ccccc2)ccc1-c1noc(-c2cccs2)n1	-2	40*	1	-2	-28	0	14
COc1cc2c(cc1OC)CN(C(=O)CSc1nc(N)c(C#N)cc1C#N)CC2	-7	37*	·	-2	-6	2	47*	RORg DNA counter=>40
NS(=O)(=O)c1ccc(CCn2c(=S)[nH]c3ccc(F)cc3c2=O)cc1	3	58*	37*	2	-3	1	40*	RORg DNA counter=>40
Cc1ccc(CNC(=O)c2nnn(CC(=O)Nc3cc(C)cc(C)c3)c2N)cc1	-6	24*	0	4	7	6	21*
COc1cccc(CNC(=O)c2nnn(CC(=O)Nc3ccc(Br)cc3)c2N)c1	4	19*	0	-2	-8	-2	6
CCOc1ccc(S(=O)(=O)N2CCCC(C(=O)N3CCOCC3)C2)cc1Cl (configuration not stated)	-4	2	-1	6	0	2	·
CCc1ccc(C(=O)COC(=O)c2ccc(-c3nnc(-c4ccccc4)o3)cc2)cc1	-11	23*	-3	0	-36	-3	8
O=c1c2ccccc2sc2ccc(Cl)cc12	-9	80*	-1	-3	-9	6	77*	RORg DNA counter=>40
CN(C)CCOc1cccc(Cl)c1	10	1	-2	4	-34	1	·
CCC(C(=O)Nc1ccccc1N1CCCC1)c1cccc(OC)c1 (configuration not stated)	·	7	·	·	·	·	·
O=C(OCc1cc2ccccc2[nH]c1=O)c1ccccn1	-17	3	-1	-5	-20	4	·
Cn1c(/C(C#N)=C(\O)c2ccccc2Cl)nc2ccccc21	-7	-6	-1	5	-1	1	·
COc1ccc(CCNC(=O)CSc2nc(N)c(C#N)c(-c3cccs3)c2C#N)cc1OC	-14	37*	0	-4	1	3	23*
COc1ccc(N2C(=O)c3cccc4c(N(C)CCO)ccc(c34)C2=O)cc1	2	42*	-3	-2	-23	·	36*	RORg DNA counter=>40
CN(C)c1ccc(/C=C(/C(=O)c2ccc(Cl)cc2Cl)n2cncn2)cc1	-4	21*	-2	-6	-4	-1	18*
O=C(CN1C(=O)C2CCCN2c2ncc(Cl)cc21)NCc1ccc2c(c1)OCO2 (configuration not stated)	-8	46*	1	-5	14	·	36*
CCc1nc2c(c(SC)nn2-c2ccccc2)c(N)c1C(=O)OC	2	26*	-2	2	3	1	7
O=C(Nc1ccccc1)Nc1cc(Cl)cc(Cl)c1	-17	4	0	-1	20	4	·
